The record followed here is the array DNA melting data of Ke et al. (doi:10.1101/2024.01.08.574731).

Data set [1] in a line: melting temperature; fluorescence melt of hairpins on a sequencing array, two-state fit, raised by 9.35 °C to match UV melts. The settings on record: sodium 0.088 M. The method, boiled down:
(§1)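 Cy3 fluorescence of library hairpins on a sequenced MiSeq flow cell, with annealed Cy3 and quencher oligos, was imaged in 50 mM Na-HEPES pH 8.0, 25 mM NaCl in 2.5 °C steps up to 60 °C. Signals were normalised to pre-quench Cy3 and to control variants. Melting temperature and folding enthalpy came from bootstrapped two-state fits, inverse-variance combined over four replicates. Fitted temperatures were raised by 9.35 °C to match UV melts.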

Data set [2] is described as follows: folding enthalpy; higher = less favourable; fluorescence melt of hairpins on a sequencing array, two-state fit. The settings on record: sodium 0.088 M. An outline of the steps:
as §1

Turning to GGGAGCGAAAGCTATCCC ((((((....)))..))), in data set [1], the Tm came to 48 °C. Also, the folding enthalpy in data set [2] is -16.6 kcal/mol.
For GCGCTGCGAAAGCACCGC (((.(((....))).))), the Tm in data set [1] was found to be 53.9 °C. In addition, in data set [2], the folding enthalpy is -46.8 kcal/mol.
On the same counts, the results for GCTTGAACGAAAGTTAGC (((..(((....)))))) are 36.1 °C and -13.7 kcal/mol.
In the same order, the values of GACTAACGAAAGTTTGTC (((.(((....))).))) are 47 °C and -30.9 kcal/mol.
In the same order, the values of CGCAACGGAAACGTAGCG (((.(((....))).))) are 53.4 °C and -38 kcal/mol.
As for GAATTTGGAAACAAGTTC (((.(((....))).))), in data set [1], the Tm is 33.8 °C. Besides, the folding enthalpy in data set [2] is -28.8 kcal/mol.
In the same order, the values of GGTTTGGAAACAAACC ((((((....)))))) are 56.5 °C and -41.6 kcal/mol.
In the same order, the values of GCGTGGCGAAAGCTATGC ((.(.((....)).).)) are 52.5 °C and -31.4 kcal/mol.
On the same counts, the results for TGGACGAAAGTCCA (((((....))))) are 67.5 °C and -19.4 kcal/mol.
Consider GATCACCGTGGTGATC ((((((....)))))), for which, in data set [1], the Tm is 66.3 °C. Moreover, in data set [2], the folding enthalpy is -29.5 kcal/mol.
On the same counts, the results for GTCATAGAAATATGAC ((((((....)))))) are 45.6 °C and -30.2 kcal/mol.
On the same counts, the results for GGGGTAGGAAACTGCTCC ((.(.((....)).).)) are 35.9 °C and -29.9 kcal/mol.
In the same order, the values of GCGTGGCGAAAGCGAGGC ((.(.((....)).).)) are 51.1 °C and -16.8 kcal/mol.
As to GCGGTTACCCGC ((((....)))), the Tm in data set [1] is 56.7 °C. For the same sequence, the folding enthalpy in data set [2] was -28.4 kcal/mol.
As to GATCTGCGCCCAGATC ((((((....)))))), the Tm in data set [1] stood at 48.4 °C. Moreover, the folding enthalpy in data set [2] was -29.2 kcal/mol.
As for GCCGAGCGAAAGCGTGGC (((..((....))..))), the Tm in data set [1] turned out to be 68.3 °C. In addition, the folding enthalpy in data set [2] is -25.4 kcal/mol.
Consider GGAGGGGGAAACCCTTCC (((.(((....))).))), for which the Tm in data set [1] turned out to be 49.2 °C. Moreover, the folding enthalpy in data set [2] is -25.7 kcal/mol.
In the case of GATCAACGAAAGTTATC (((.(((....)))))), in data set [1], the Tm was 25.4 °C. Besides, the folding enthalpy in data set [2] is -9.84 kcal/mol.
In the same order, the values of GCACGACCGAAAGGTTGC (((..(((....)))))) are 38.1 °C and -14.4 kcal/mol.
GCGAATTATCGC ((((....)))): the Tm in data set [1] came out at 47.8 °C. In addition, the folding enthalpy in data set [2] was -21.3 kcal/mol.
In the same order, the values of GTGTTTGGAAACAGACAC ((((.((....)).)))) are 44.1 °C and -36 kcal/mol.
In the same order, the values of GTCAAACGAAAGTTAGAC (((.(((....))).))) are 44.9 °C and -29.5 kcal/mol.
As for CGTGCGGAAACGCCTACG ((((((....)))..))), in data set [1], the Tm turned out to be 39.1 °C. In addition, the folding enthalpy in data set [2] was -15.3 kcal/mol.
In the same order, the values of GATGGCACGAAAGTGATC (((..(((....)))))) are 27.2 °C and -12.9 kcal/mol.
In the same order, the values of GCAGACGAAAGTCATTGC ((((((....)))..))) are 37.1 °C and -16.5 kcal/mol.
On to GGGTGGCCGAAAGGCCCC (((..(((....)))))), for which the Tm in data set [1] was determined as 54.2 °C. Moreover, the folding enthalpy in data set [2] is -11.8 kcal/mol.
In the same order, the values of GGAATCGAAAGATACTCC ((((((....)))..))) are 24.7 °C and -9.63 kcal/mol.
On the same counts, the results for GTAGTGGGAAACTACTGC (.(((.(....).))).) are 46 °C and -28.8 kcal/mol.
In the same order, the values of GATCTTCGTGAAGATC ((((((....)))))) are 53.3 °C and -41 kcal/mol.
As to GAGTACCGAAAGGTTCTC (((.(((....))).))), the Tm in data set [1] was determined as 47.9 °C. In data set [2], the folding enthalpy was -30.7 kcal/mol.
In the same order, the values of CGCGATCGGAAACGAGCG (((..(((....)))))) are 53 °C and -34.2 kcal/mol.
In the same order, the values of GGCCACCCGAAAGGGGCC (((..(((....)))))) are 61.3 °C and -23.2 kcal/mol.
On the same counts, the results for GTGTACGAAAGTATTCAC ((((((....)))..))) are 28.7 °C and -11.8 kcal/mol.
As for TACATGAAAATGTA (((((....))))), the Tm in data set [1] is 32.1 °C. For the same sequence, in data set [2], the folding enthalpy is -12.7 kcal/mol.
Turning to GCTGCGCGAAAGCTCAGC ((((.((....)).)))), in data set [1], the Tm was 64.4 °C. Besides, the folding enthalpy in data set [2] is -35.4 kcal/mol.
Regarding GAGCAGGGAAACCTGTTC ((.((((....)))).)), the Tm in data set [1] is 46 °C. Besides, the folding enthalpy in data set [2] is -24.1 kcal/mol.
GCTGGGCGAAAGCCCCGC ((.((((....)))).)): the Tm in data set [1] is 58.5 °C. In addition, in data set [2], the folding enthalpy was -16.1 kcal/mol.
